From ChEMBL document CHEMBL5316295, “Systematic Design of Adenosine Analogs as Inhibitors of a Clostridioides difficile-Specific DNA Adenine Methyltransferase Required for Normal Sporulation and Persistence” (J Med Chem, 2023)
Activity calls are given as the source filed them. No cut-off for these calls is given here.

Key:
[1] = target: T1, Histone-lysine N-methyltransferase EHMT2 (Homo sapiens) (UniProt Q96KQ7); experiment: Inhibition of human G9a (913 to 1193 residues) expressed in Escherichia coli BL21 (DE3)-gold cells using histone H3 (1 to 21 residues) as substrate and 3H-SAM as cosubstrate at 10 uM pretreated with compound for 20 mins in presence of histone H3 (1 to 21 residues) followed by cosubstrate addition and measured after 1 hr; conditions: time 80.0 min
T1 sequence (whole entry): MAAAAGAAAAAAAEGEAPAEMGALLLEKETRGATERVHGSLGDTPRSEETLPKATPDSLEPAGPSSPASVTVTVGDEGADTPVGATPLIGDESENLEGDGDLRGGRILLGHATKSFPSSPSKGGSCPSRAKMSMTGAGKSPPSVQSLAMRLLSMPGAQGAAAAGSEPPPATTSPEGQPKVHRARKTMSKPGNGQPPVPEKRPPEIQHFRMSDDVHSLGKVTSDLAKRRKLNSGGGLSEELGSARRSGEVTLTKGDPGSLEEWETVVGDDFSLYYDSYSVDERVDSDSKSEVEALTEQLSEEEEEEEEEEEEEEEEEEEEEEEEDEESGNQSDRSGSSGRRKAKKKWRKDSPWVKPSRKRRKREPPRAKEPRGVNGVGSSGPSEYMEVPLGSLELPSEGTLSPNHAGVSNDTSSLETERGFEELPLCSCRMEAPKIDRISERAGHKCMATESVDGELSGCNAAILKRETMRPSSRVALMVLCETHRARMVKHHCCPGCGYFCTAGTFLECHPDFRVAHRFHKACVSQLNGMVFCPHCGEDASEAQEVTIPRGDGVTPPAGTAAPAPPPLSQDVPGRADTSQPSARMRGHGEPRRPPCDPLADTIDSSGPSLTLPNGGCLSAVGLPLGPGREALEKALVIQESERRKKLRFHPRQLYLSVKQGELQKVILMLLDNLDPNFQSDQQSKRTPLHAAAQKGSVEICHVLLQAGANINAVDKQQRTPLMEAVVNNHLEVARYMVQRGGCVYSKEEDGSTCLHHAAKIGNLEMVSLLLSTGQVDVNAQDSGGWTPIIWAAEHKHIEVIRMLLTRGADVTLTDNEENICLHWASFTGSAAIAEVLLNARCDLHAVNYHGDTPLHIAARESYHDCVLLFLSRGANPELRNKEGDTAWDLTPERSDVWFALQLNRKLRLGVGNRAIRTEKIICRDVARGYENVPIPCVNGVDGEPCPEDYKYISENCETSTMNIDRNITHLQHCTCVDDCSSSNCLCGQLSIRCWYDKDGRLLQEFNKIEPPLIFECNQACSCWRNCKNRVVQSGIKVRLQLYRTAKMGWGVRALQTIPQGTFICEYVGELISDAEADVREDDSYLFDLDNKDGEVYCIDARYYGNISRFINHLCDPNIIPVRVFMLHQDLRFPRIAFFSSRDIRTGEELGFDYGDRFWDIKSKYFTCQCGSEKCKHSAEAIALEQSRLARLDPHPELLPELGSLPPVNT
Method in brief: (§1)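 Enzymes (DOT1L 1 nM; EZH2, G9a, PRMT1 5 nM) mixed with substrate (0.05 mg/mL oligonucleosomes for DOT1L; 0.05 mg/mL core histone for EZH2; 5 μM H3 1–21 peptide for G9a; 5 μM H4 for PRMT1). Compound (10 μM) added for 20 min at room temperature, then 1 μM ³H-SAM for 1 h at 30 °C; filter-paper read-out. Triplicates, mean ± SD.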

[2] = target: DNA (cytosine-5)-methyltransferase 1 (Homo sapiens) (UniProt P26358); experiment: Inhibition of human DNMT1 (351 to 1600 residues) using 5'-CCT GCG GAG GCT MGT CAT GA-3' and 3'-GGACGCCTCCGAGCAGTACT-5' as substrate and SAM as cosubstrate at 10 uM incubated for 1 hr
DNA (cytosine-5)-methyltransferase 1 (Homo sapiens), sequence (P26358 whole entry, the tested form may be a part): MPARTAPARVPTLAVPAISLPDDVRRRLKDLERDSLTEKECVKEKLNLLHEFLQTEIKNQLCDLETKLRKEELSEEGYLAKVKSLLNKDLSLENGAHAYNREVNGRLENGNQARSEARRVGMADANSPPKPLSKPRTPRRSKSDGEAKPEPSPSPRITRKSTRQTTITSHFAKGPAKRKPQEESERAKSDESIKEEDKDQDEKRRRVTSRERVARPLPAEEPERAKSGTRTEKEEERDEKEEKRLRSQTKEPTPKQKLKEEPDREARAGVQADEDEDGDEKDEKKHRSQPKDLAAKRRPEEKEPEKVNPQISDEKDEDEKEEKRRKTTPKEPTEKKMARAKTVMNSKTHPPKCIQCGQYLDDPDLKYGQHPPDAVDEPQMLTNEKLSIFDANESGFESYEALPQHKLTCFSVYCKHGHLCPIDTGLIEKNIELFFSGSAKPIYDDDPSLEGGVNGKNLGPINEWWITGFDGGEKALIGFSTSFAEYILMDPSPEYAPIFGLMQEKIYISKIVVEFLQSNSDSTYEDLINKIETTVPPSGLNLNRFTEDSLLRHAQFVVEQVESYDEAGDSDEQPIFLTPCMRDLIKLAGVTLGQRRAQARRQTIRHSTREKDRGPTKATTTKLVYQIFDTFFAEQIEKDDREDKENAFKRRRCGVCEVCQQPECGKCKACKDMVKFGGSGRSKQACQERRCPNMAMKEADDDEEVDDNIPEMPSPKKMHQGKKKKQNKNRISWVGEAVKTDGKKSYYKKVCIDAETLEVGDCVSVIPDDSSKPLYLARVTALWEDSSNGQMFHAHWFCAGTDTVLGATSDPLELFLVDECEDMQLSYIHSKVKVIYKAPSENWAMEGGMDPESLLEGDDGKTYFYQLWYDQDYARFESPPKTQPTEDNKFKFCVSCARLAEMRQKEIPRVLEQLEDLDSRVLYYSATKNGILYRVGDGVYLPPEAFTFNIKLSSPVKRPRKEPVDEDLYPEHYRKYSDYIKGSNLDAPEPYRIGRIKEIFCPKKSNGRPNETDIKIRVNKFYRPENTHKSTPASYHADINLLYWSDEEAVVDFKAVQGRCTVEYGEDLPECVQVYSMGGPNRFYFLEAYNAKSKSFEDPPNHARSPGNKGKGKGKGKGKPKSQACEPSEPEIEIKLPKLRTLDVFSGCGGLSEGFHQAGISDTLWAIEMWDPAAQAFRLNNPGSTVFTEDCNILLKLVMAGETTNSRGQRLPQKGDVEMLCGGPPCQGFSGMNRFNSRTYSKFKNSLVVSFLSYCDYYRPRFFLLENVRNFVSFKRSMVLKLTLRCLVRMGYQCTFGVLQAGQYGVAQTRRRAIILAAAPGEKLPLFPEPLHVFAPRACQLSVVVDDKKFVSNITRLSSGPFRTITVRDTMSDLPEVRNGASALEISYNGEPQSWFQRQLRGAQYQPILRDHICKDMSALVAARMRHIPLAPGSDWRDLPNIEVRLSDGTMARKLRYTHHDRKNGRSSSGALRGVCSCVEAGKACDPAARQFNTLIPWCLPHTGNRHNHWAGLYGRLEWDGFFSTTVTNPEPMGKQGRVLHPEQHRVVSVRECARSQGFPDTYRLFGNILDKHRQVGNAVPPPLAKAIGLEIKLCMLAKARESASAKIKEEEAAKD
Method in brief: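 DNMT1 (0.1 μM) with 1 μM hemimethylated dsDNA, 5.5 μM SAM and 10 μM inhibitor in 50 mM Tris pH 7.5, 1 mM EDTA, run 1 h at 37 °C.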

[3] = target: DNMT3A-DNMT3L (Mus musculus) (UniProt O88508+Q9CWR8); experiment: Inhibition of mouse DNMT3A/DNMT3L using 5'-G CATGCGTTCTAATTAGAAUGCATG-3' and 3'-GTA CGS AAG ATT AAT CTT GCG TAC G-5' as substrate and SAM as cosubstrate at 10 uM incubated for 1 hr; assay type: protein-complex assay
DNMT3A-DNMT3L (Mus musculus), sequence (Q9CWR8 whole entry, looked up, other chains not shown): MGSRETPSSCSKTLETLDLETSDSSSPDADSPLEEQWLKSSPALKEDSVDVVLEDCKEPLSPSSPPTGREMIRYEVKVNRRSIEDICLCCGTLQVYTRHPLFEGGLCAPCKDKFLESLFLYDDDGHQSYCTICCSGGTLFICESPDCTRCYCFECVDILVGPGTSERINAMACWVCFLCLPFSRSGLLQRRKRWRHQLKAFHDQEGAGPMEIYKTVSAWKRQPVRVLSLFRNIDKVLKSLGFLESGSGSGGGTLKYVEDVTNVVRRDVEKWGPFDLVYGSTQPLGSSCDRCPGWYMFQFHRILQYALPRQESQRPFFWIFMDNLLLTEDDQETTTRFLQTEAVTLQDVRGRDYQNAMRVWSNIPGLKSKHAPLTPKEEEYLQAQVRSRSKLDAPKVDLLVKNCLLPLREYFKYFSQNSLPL
Method in brief: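 Dnmt3a-3L (0.5 μM) with 5 μM dsDNA, 25 μM SAM and 10 μM inhibitor in 20 mM Tris pH 7.5, 40 mM NaCl, 4 mM DTT, 20% glycerol, run 1 h at 37 °C.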

[4] = Binding affinity to Clostridioides difficile-specific DNA adenine methyltransferase by MicroCal PEAQ-ITC instrument analysis
[5] = target: Histone-lysine N-methyltransferase EZH2 (Homo sapiens) (UniProt Q15910); experiment: Inhibition of EZH2 (unknown origin) using chicken core histone as substrate and 3H-SAM as cosubstrate at 10 uM pretreated with compound for 20 mins in presence of chicken core histone followed by cosubstrate addition and measured after 1 hr; conditions: time 80.0 min; method in brief: as §1
Histone-lysine N-methyltransferase EZH2 (Homo sapiens), sequence (Q15910 whole entry, looked up): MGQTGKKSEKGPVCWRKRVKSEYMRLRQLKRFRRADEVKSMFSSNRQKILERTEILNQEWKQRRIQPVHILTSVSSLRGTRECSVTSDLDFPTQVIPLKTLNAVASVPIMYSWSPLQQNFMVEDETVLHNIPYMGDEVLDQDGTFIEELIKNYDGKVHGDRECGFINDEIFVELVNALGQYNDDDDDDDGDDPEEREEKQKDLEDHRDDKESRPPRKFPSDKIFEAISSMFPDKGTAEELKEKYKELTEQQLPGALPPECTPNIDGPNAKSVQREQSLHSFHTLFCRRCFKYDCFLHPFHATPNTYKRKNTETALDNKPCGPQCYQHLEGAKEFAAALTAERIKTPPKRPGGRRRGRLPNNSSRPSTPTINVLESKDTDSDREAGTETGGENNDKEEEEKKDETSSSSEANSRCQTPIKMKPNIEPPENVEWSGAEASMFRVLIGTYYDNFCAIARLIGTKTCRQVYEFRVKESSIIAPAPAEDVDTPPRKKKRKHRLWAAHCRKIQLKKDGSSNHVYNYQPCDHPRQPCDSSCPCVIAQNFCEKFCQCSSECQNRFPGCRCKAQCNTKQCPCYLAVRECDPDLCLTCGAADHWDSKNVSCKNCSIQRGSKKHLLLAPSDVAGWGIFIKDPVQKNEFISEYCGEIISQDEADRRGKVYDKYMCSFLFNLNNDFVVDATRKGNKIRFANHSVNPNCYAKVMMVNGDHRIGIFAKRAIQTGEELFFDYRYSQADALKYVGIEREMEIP

[6] = tested on: Caulobacter vibrioides; experiment: Inhibition of Caulobacter vibrioides CcrM using 5'-CGA TTC AAA AAG TCC CAA G-3' and 3'-GCT AAG TTT TTC AGG GTT C-5' as substrate and SAM as cosubstrate at 10 uM incubated for 5 mins
Method in brief: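 Conditions were enzyme 0.1 μM, DNA 5 μM, SAM 30 μM, inhibitor 10 μM, at ~22 °C in 50 mM Tris–HCl pH 7.5, 100 mM NaCl, 1 mM DTT, 0.25% DMSO, run 5 min. Substrate and SAM levels were above K_M.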

[7] = target: mRNA (2'-O-methyladenosine-N(6)-)-methyltransferase (Homo sapiens) (UniProt Q9H4Z3); experiment: Inhibition of human PCIF1 using m7GpppAmG as substrate and SAM as cosubstrate at 10 uM incubated for 15 mins
mRNA (2'-O-methyladenosine-N(6)-)-methyltransferase (Homo sapiens), sequence (Q9H4Z3 whole entry): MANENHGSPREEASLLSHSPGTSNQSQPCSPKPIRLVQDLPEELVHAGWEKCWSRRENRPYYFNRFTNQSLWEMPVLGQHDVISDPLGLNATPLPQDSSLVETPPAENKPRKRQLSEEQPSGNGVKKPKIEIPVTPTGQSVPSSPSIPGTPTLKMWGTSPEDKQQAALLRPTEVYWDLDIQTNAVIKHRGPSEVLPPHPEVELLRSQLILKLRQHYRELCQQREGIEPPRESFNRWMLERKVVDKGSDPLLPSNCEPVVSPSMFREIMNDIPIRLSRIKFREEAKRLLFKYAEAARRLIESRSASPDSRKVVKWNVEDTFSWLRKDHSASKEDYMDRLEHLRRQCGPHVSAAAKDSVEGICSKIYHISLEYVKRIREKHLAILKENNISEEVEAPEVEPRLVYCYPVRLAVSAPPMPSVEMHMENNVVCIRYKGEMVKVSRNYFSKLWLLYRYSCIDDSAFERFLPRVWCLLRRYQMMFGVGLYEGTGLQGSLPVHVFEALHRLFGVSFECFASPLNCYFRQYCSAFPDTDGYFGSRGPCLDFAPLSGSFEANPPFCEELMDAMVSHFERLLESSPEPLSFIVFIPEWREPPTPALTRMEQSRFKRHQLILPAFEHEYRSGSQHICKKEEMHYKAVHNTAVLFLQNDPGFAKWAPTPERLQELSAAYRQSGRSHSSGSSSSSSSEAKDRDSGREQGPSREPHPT
Method in brief: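 Enzyme 0.1 μM with 5 μM RNA, 30 μM SAM and 10 μM inhibitor at ~22 °C in 50 mM Tris–HCl pH 7.5, 100 mM NaCl, 1 mM DTT, 0.25% DMSO. PCIF1 run 15 min with capped RNA; MettL5-Trm112 run 1 h with ssRNA.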

In the case of `CC(C)(C)OC(=O)N1CCC(CCNc2ncnc3c2ncn3[C@@H]2O[C@H](CO)[C@@H](O)[C@H]2O)CC1`, the inhibition [1] is reported as “inactive”, the inhibition [2] is reported as “inactive” and the inhibition [3] is reported as “inactive”. For the same compound, the Kd [4] was 140 nM, the inhibition [5] was “inactive” and the inhibition [6] was “inactive”. The inhibition [7] was “inactive”.

With `OC[C@H]1O[C@@H](n2cnc3c(NCCCc4ccc(O)cc4)ncnc32)[C@H](O)[C@@H]1O` the inhibition [1] was “inactive”, the inhibition [2] was “inactive” and the inhibition [3] was “inactive”. For the same compound, the Kd [4] was 230 nM, the inhibition [5] was “inactive” and the inhibition [6] was “inactive”. For the same compound, the inhibition [7] was “inactive”.

For `CC(C)(C)OC(=O)N1CCC(CCCNc2ncnc3c2ncn3[C@@H]2O[C@H](CO)[C@@H](O)[C@H]2O)CC1`, the inhibition [1] was “inactive”, the inhibition [2] was “inactive” and the inhibition [3] was “inactive”. The Kd [4] was 140 nM, the inhibition [5] was “inactive” and the inhibition [6] was “inactive”. For the same compound, the inhibition [7] was “inactive”.
